Screening data: PubChem, The Scripps Research Institute Molecular Screening Center
A selection: hits, their analogues and other compounds. The true share with any hit is near 3.2%.
GPR7 antag: blocks human GPR7 receptor signaling; P48145; GPR7-expressing cells, fluorescence antagonist assay; inhibition, % at 4.4 µM; actives 1.1% (n = 290,000); in the data active = inhibition above about 16%, passing the limit was not always enough;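 also: cells stimulated with the agonist NPW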
Target sequence (P48145 whole entry, looked up): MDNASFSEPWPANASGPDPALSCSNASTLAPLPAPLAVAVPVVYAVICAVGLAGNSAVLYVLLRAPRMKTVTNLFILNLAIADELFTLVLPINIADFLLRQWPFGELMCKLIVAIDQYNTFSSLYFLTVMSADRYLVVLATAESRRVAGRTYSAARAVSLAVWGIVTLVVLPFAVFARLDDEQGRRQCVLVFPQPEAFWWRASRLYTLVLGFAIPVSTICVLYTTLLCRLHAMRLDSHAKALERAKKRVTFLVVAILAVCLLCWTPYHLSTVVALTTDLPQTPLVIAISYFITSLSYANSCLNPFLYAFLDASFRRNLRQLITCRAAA
OX1R antag-1: antagonists of human orexin 1 receptor (OX1R) | inhibition, % at 6.6 µM | actives 1.8% (n = 330,000) | OX1R-expressing cells, FRET antagonist read-out | O43613; in the data active = inhibition mostly above about 38%, no sharp cut-off; inactive = mostly below about 40%
OX1R antag-2: antagonists of human orexin 1 receptor; CHO/OX1R cells, Fluo-8 calcium fluorescence, orexin A; inhibition, % at 5 µM; actives 0.43% (n = 330,000); AID 434989;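 active = inhibition above its plate's threshold, mean inhibition of all tested compounds on the plate plus 3 SD, cut at about 37% in these data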
TRPN1 ag: zebrafish TRPN1 (NompC) channel agonism; HEK293 zebrafish TRPN1-YFP, Fluo-8 calcium fluorescence; 100% = response to 87 µM carbachol; activation, % at 3 µM; actives 0.18% (n = 220,000); AID 1424;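 active = activation above its plate's cutoff, the mean activation of test wells on that plate plus 3 SD, cut at about 19% in these data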
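Material: zebrafish TRPN1-YFP in HEK293 cells; Doses: single test compound dose, 3 µM nominal, 0.3% DMSO; Timing: dye loading 1 h at 37 °C, then 30 min room temperature; Technique: intracellular calcium fluorescence with Fluo-8; Benchmarks: high carbachol 87 µM, low DMSO alone.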
TRPML3 ag: human mucolipin-3 channel agonism; Q8TDD5; HEK293 TRPML3-YFP, Fluo-8 calcium fluorescence; 100% = the carbachol control signal; activation, % at 3 µM; actives 0.29% (n = 220,000);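 active = activation above its plate's cutoff, the mean activation of the plate's test wells plus 3 SD, cut at about 12% in these data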
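Material: HEK293 cells stably carrying human TRPML3-YFP; compound dosing: single dose, 3 µM final nominal compound, 0.3% DMSO final; incubation: 1-h 37 °C dye load, 5-s basal, 120-s post-compound reads; technique: Fluo-8 intracellular calcium fluorescence, excitation 470-495 nm, emission 515-575 nm; read-out basis: percent activation from peak-to-basal fluorescence ratio, scaled between DMSO and carbachol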
CHO parental Ca: signal in parental CHO cells, OX1R antagonist counter-screen; parental CHO-K1, ATP-induced calcium, Fluo-8 fluorescence; inhibition, % at 5.6 µM; actives 0.63% (n = 330,000);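 active = inhibition above that plate's mean sample inhibition plus 3 SD, cut at about 26% in these data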
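Assay system – parental CHO cells · Reagent – ATP stimulus · Detection – intracellular calcium via Fluo-8 no-wash fluorescent dye · Evaluation – percent inhibition of ATP-evoked calcium rise, normalized to controls · Controls – ATP wells versus no-ATP DMSO wells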
OX1R Ca confirm: OX1R (human) antagonism, confirmed. shares compounds with OX1R antag-2. CHO/OX1R cells, orexin A calcium Fluo-8 fluorescence. inhibition, % at 5 µM. actives 38% (n = 1,100); in the data active = inhibition above about 29%
CHO Ca triplic: counter-screen: parental CHO calcium response change, triplicate. shares compounds with OX1R antag-2. parental CHO-K1, ATP-induced calcium, Fluo-8 fluorescence. inhibition, % at 5.6 µM. actives 9.3% (n = 1,100). AID 492965;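 active = inhibition above a per-plate limit, the mean inhibition of that plate's test compounds plus 3 SD, cut at about 25% in these data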
Large screens that a line does not name were inactive (follow-up assays come after a bar, where shown).

Fc1ccc(NC(=S)Nc2ccc(F)c(Cl)c2)cc1Cl	none | OX1R Ca confirm 37.0 | CHO Ca triplic 60.5
OCCN(CCO)c1ccc2ccccc2c1	none
CN(C)c1nc(N)nc(CSc2nc3cc(Cl)ccc3o2)n1	none | OX1R Ca confirm inactive | CHO Ca triplic inactive
Cc1ccc(S(=O)(=O)N2C[C@@H]3[C@H]4CC[C@H](C4)[C@@H]3[C@@H](C)[C@H]2c2ccco2)cc1	OX1R antag-2 82.0 (no result: GPR7 antag, TRPN1 ag, TRPML3 ag) | OX1R Ca confirm inactive | CHO Ca triplic inactive
Cc1cc(NC(=O)c2ccc(COc3ccc(Cl)c(C)c3)o2)no1	none
Fc1ccc(C2=CC(c3ccc(Br)o3)n3ncnc3N2)cc1 (stereo unspecified)	none | OX1R Ca confirm inactive | CHO Ca triplic inactive
CC(=O)c1ccc(S(=O)(=O)N(C)CC(=O)Nc2ccc(C)cc2)cc1	none (no result: GPR7 antag, TRPN1 ag, TRPML3 ag)
c1ccc(CSc2nnc(-c3ccco3)n2Cc2ccco2)cc1	none
CC(C)(C)c1cc2nc(N)nc(N)n2n1	OX1R antag-2 49.7 | OX1R Ca confirm inactive | CHO Ca triplic inactive
CN1C2CCC1/C(=C/c1cccn1C)C(=O)/C2=C\c1cccn1C	none | OX1R Ca confirm inactive | CHO Ca triplic inactive
Cc1cccc(C2c3[nH]c4ccccc4c3CCN2C(=O)Cc2nc(-c3ccccc3)n[nH]2)n1 (stereo unspecified)	none | OX1R Ca confirm inactive | CHO Ca triplic inactive
CC(C)CCNC(=O)CN(C)S(=O)(=O)c1cccc2nsnc12	none
C=CCC[C@@H](Cc1ccc(F)cc1)C(=O)OC[C@@H]1CCCN1C(=O)[C@H](CC=C)CC(=O)N[C@H](CO)Cc1ccccc1	OX1R antag-2 65.0 (no result: GPR7 antag, TRPN1 ag, TRPML3 ag) | OX1R Ca confirm inactive | CHO Ca triplic inactive
O=c1nc(-c2ccccc2)c(-c2ccccc2)n[nH]1	none (no result: OX1R antag-1, OX1R antag-2, TRPN1 ag, TRPML3 ag, CHO parental Ca)
O=S(=O)(Nc1ccc(S(=O)(=O)Nc2ccccc2)cc1)c1ccccc1	none | OX1R Ca confirm inactive | CHO Ca triplic inactive
CC(C)(C)C(=O)NCC12C=CC(O1)C1C(=O)N(c3ccccc3)C(=O)C12 (stereo unspecified)	none
CC1=C(C(=O)Nc2cccc(C(=O)NC3CCCC(C)C3C)c2)SCCO1 (stereo unspecified)	none (no result: TRPN1 ag, TRPML3 ag)
C=CCSc1nnc(-c2cc3c(s2)-c2ccccc2CC3)o1	none | OX1R Ca confirm inactive | CHO Ca triplic inactive
CCc1ccccc1NC(=O)Cn1nc(C(F)(F)F)c2c1CCC2	none
COc1ccc(C(C)=O)cc1COC(=O)Cc1cc(OC)c(OC)c(OC)c1	none (no result: TRPN1 ag, TRPML3 ag)
O=C(C[C@H]1C/C=C\CCC(=O)OC[C@H]2CCCN2C1=O)NCCO	none (no result: GPR7 antag, TRPN1 ag, TRPML3 ag)
CCN(CC)S(=O)(=O)c1ccc2oc(C(=O)NCc3ccc(F)cc3)c(C)c2c1	none | OX1R Ca confirm inactive | CHO Ca triplic inactive
CC(NC(=O)C(=O)c1cn(CC(=O)N2CCOCC2)c2ccccc12)c1ccccc1 (stereo unspecified)	none (no result: TRPN1 ag, TRPML3 ag)
C=CCNc1nc(N(c2ccccc2)c2ccccc2)nc(-n2ccnc2)n1	none | OX1R Ca confirm 87.9 | CHO Ca triplic inactive
O=C(Nc1ccccc1)c1ccc(Nc2c([N+](=O)[O-])cc([N+](=O)[O-])c3ccccc23)cc1	none
COC(=O)[C@H](Cc1c[nH]c2ccccc12)NC(=O)CCCc1c[nH]c2ccccc12	none (no result: TRPN1 ag, TRPML3 ag) | OX1R Ca confirm 63.9 | CHO Ca triplic inactive
COC(=O)c1c(NC(=O)COC(=O)CNC(=O)C2CCCCC2)sc(C)c1C	none
CC(C)N(CCc1ccncc1)C(=S)Nc1ccc(F)c(Cl)c1	none | OX1R Ca confirm inactive | CHO Ca triplic inactive
CCOc1ccccc1N1CCN(C(=O)c2ccc(S(=O)(=O)Nc3ccccc3)cc2)CC1	OX1R antag-2 44.8 (no result: GPR7 antag, TRPN1 ag, TRPML3 ag) | OX1R Ca confirm 41.0 | CHO Ca triplic inactive
Cc1coc2cc3oc(=O)ccc3cc12	OX1R antag-2 105.8 (no result: TRPN1 ag, TRPML3 ag) | OX1R Ca confirm inactive | CHO Ca triplic inactive
COC(=O)c1c(C)oc2ccc(N(C(=O)c3ccncc3)S(=O)(=O)c3ccc(C)cc3)cc12	OX1R antag-2 38.7 | OX1R Ca confirm inactive | CHO Ca triplic inactive
